Values after ≈ are worked out from the molar mass of the structure shown.
Assays:
Candida albicans [1] = experiment: Fungicidal activity against Candida albicans SC5314-infected Caenorhabditis elegans L4 larvae model assessed as survival of worms at 60 uM after 5 days relative to day 0; type: functional
How it was run: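 C. elegans L4 larvae fed 4 h on YPD agar lawns of C. albicans SC5314 (overnight culture spread, 16 h at 37 °C). Worms washed in M9 buffer and incubated with compound at 60 μM or DMSO control. Living worms counted daily; % survival relative to day 0. Mean ±SEM of duplicates; experiments run at least twice.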

Candida albicans [2] = experiment: Fungicidal activity against Candida albicans SC5314 assessed as concentration required to less than 0.1% survival of organism after 2 hrs; type: functional; details: SC5314, 2 h
How it was run: (§1)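 C. albicans SC5314 or C. glabrata BG2 exposed to compounds. Cells then washed and plated on YPD (1% yeast extract, 2% peptone, 2% glucose) for CFU counts. MFC = minimal concentration leaving <0.1% survival relative to DMSO control.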

[3] = Toxicity in glp-4delta sek-1 delta double mutant Caenorhabditis elegans model assessed as survival at 50 uM after 11 days relative to day 0; type: organism-based; details: in vivo
How it was run: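 glp-4Δsek-1Δ C. elegans grown on NGM/OP50 E. coli plates to L4 and washed in M9 buffer (with cholesterol and kanamycin). 40–50 worms per well in 1 mL M9 with compound at 50 μM or DMSO (0.5%) control. Survival counted daily, relative to day 0. Mean ±SEM of duplicates; experiments run at least twice.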

Nakaseomyces glabratus = experiment: Fungal activity against Candida glabrata BG2 assessed as concentration required to less than 0.1% survival of organism after 2 hrs; type: functional; details: BG2, 2 h; how it was run: as §1
[4] = Antimicrobial activity against mixed Candida albicans SC5314/Staphylococcus epidermidis assessed as biofilm eradication after 24 hrs; type: functional
How it was run: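 Mixed biofilm of C. albicans SC5314 and S. epidermidis (50/50). Overnight cultures suspended in 1/20 TSB at OD590 0.5 and mixed. 24 h adhesion, planktonic cells removed, then 48 h growth in fresh 1/20 TSB. Mature biofilms exposed 24 h to compound in PBS. Biomass read by crystal violet staining. BEC50 = concentration eradicating 50% of biofilm.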

Candida albicans [5] = experiment: Fungicidal activity against Candida albicans SC5314 assessed as biofilm eradication after 24 hrs; type: functional

SMILES	survival at 60 µM (Candida albicans [1])	MFC (Candida albicans [2])	survival at 264 h, 50 µM [3]	MFC (Nakaseomyces glabratus)	BBC50 [4]	BBC50 (Candida albicans [5])
Clc1ccc(CSc2cccc(N=C(NC3CCCCC3)NC3CCCCC3)c2)cc1	18.5%	5 µM (≈ 2.28 µg/mL)	19%	5 µM (≈ 2.28 µg/mL)		
Brc1cc(Br)cc(CSc2ccc(N=C(NC3CCCCC3)NC3CCCCC3)cc2)c1	49%	5 µM (≈ 2.9 µg/mL)	51%	5 µM (≈ 2.9 µg/mL)		
Brc1cc(Br)cc(CSc2ccccc2N=C(NC2CCCCC2)NC2CCCCC2)c1		5 µM (≈ 2.9 µg/mL)		50 µM (≈ 29 µg/mL)		
Nc1ccccc1SCc1cc(Br)cc(Br)c1		> 100 µM		> 100 µM		
OC(Cn1cncn1)(Cn1cncn1)c1ccc(F)cc1F [FLUCONAZOLE]		> 100 µM		> 100 µM	>240 µM	>240 µM
Nc1ccc(SCc2cc(Br)cc(Br)c2)cc1		> 100 µM		> 100 µM		
N=C(N)Nc1ccccc1SCc1ccc(Cl)cc1		> 100 µM		> 100 µM		
N=C(N)Nc1ccccc1SCc1cc(Br)cc(Br)c1		50 µM (≈ 20.8 µg/mL)		50 µM (≈ 20.8 µg/mL)		
Cl.N=C(N)NC(=N)Nc1cccc(SCc2cc(Br)cc(Br)c2)c1	15.4%	5 µM	5%	10 µM	55 µM	
Nc1ccc(SCc2ccc(Cl)cc2)cc1		> 100 µM		> 100 µM		
N=C(N)NC(=N)Nc1ccc(SCc2ccc(Cl)cc2)cc1		50 µM (≈ 16.7 µg/mL)		50 µM (≈ 16.7 µg/mL)		
N=C(N)Nc1ccc(SCc2ccc(Cl)cc2)cc1		50 µM (≈ 14.6 µg/mL)		50 µM (≈ 14.6 µg/mL)		
Brc1cc(Br)cc(CSc2cccc(N=C(NC3CCCCC3)NC3CCCCC3)c2)c1	55.5%	5 µM (≈ 2.9 µg/mL)	33%	5 µM (≈ 2.9 µg/mL)		
N=C(N)Nc1cccc(SCc2cc(Br)cc(Br)c2)c1		50 µM (≈ 20.8 µg/mL)		50 µM (≈ 20.8 µg/mL)		
N=C(N)Nc1ccc(SCc2cc(Br)cc(Br)c2)cc1		50 µM (≈ 20.8 µg/mL)		50 µM (≈ 20.8 µg/mL)		
N=C(N)NC(=N)Nc1cccc(SCc2ccc(Cl)cc2)c1		50 µM (≈ 16.7 µg/mL)		50 µM (≈ 16.7 µg/mL)		
Clc1ccc(CSc2ccc(N=C(NC3CCCCC3)NC3CCCCC3)cc2)cc1		> 100 µM		> 100 µM		
N=C(N)NC(=N)Nc1ccc(SCc2cc(Br)cc(Br)c2)cc1		> 100 µM		> 100 µM		
Nc1ccccc1SCc1ccc(Cl)cc1		> 100 µM		> 100 µM		
Clc1ccc(CSc2ccccc2N=C(NC2CCCCC2)NC2CCCCC2)cc1		> 100 µM		50 µM (≈ 22.8 µg/mL)		
N=C(N)Nc1cccc(SCc2ccc(Cl)cc2)c1		100 µM (≈ 29.2 µg/mL)		100 µM (≈ 29.2 µg/mL)		

Source: ChEMBL document CHEMBL1777798, “Novel fungicidal benzylsulfanyl-phenylguanidines” (Bioorg Med Chem Lett, 2011)
